pIC50, pKi: −log10 of the molar value. Activity calls are given as the source filed them. No cut-off for these calls is given here.
How the values were obtained:
Mus musculus [1] = assay: Antidepressant-like activity in Albino Swiss CD-1 mouse assessed as immobility time at 10 mg/kg, ip administered 30 mins prior to test measured for last 4 mins of 6 mins observation by forced swim test (reference value: 153.9 to 201.9 secs); format: functional
Mus musculus [2] = assay: Anticonvulsant activity in ip dosed Albino Swiss CD-1 mouse assessed as dose required to protect against 50 Hz current-induced seizure; format: functional; details: Swiss CD-1, ip
[3] = Protection index, ratio of TD50 for motor impairment in ip dosed Swiss albino CD-1 mouse to ED50 for protection against 50 Hz current-induced seizures in ip dosed Swiss albino CD-1 mouse; format: toxicity, organism-based, Swiss CD-1; details: in vivo, read-out: Ratio TD50/ED50
Mus musculus [4] = assay: Neurotoxicity in Albino Swiss CD-1 mouse assessed as motor impairment at 15 mg/kg, ip treated 30 mins prior to test by rotarod test; format: toxicity, organism-based; details: in vivo, 0.5 h
[5] = target: T1, Alpha-1A adrenergic receptor (Homo sapiens, UniProt P35348); assay: Displacement of [3H]prazosin from recombinant human alpha1 adrenoceptor expressed in CHO cell membranes after 30 mins by liquid scintillation counting method
T1 sequence (P35348 whole entry): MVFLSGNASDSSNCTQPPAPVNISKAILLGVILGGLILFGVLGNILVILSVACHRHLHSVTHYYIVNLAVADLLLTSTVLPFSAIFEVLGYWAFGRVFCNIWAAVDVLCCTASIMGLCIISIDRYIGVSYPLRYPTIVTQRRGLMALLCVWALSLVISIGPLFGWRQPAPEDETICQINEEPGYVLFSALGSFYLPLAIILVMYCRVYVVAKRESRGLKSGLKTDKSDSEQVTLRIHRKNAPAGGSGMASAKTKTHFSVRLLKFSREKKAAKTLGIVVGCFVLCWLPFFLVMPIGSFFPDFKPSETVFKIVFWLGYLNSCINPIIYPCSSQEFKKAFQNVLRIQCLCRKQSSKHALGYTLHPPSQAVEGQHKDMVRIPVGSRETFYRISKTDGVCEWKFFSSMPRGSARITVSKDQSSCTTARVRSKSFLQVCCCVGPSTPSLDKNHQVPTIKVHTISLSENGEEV

Mus musculus [6] = assay: Anticonvulsant activity in Albino Swiss CD-1 mouse assessed as protection against 50 Hz current-induced seizure at 100 mg/kg, ip; format: functional, organism-based
Mus musculus [7] = assay: Toxicity in Albino Swiss CD-1 mouse assessed as effect on locomotory activity at 5 to 10 mg/kg, ip administered for 30 mins prior to test measured for 1 min; format: organism-based; details: in vivo
Method in brief: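 Mice dosed i.p. 30 min before test; vehicle groups received 0.9% NaCl. Spontaneous locomotion scored as number of crossings during a 1-min session. Each dose compared with its own vehicle group by Student t-test; mean ± SEM, n = 8–10 mice per group.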

Mus musculus [8] = assay: Antiallodynic activity in oxaliplatin-induced Albino Swiss CD-1 mouse allodynia model assessed as effect on shaking at 30 mg/kg, ip measured after 60 mins by cold plate test; format: functional, organism-based
Mus musculus [9] = assay: Antiallodynic activity in oxaliplatin-induced Albino Swiss CD-1 mouse allodynia model assessed as effect on decrease in abnormal movement at 30 mg/kg, ip measured after 60 mins by cold plate test; format: functional, organism-based
[10] = target: 5-hydroxytryptamine receptor 6 (Homo sapiens, UniProt P50406); assay: Displacement of [3H]LSD from recombinant human 5-HT6 receptor expressed in CHO cells cell membranes after 60 mins by liquid scintillation counting method
Mus musculus [11] = assay: Antinociceptive activity in STZ-induced Albino Swiss CD-1 mouse model of thermal-induced nociception assessed as increase in latency to respond with hind paw lick or jumping at 30 mg/kg, ip measured after 60 mins by hot plate test; format: functional, organism-based
[12] = target: 5-hydroxytryptamine receptor 2A (Homo sapiens, UniProt P28223); assay: biochemical; format: cell-based, HEK293;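 note: radioligand displacement of [3H]ketanserin binding at human 5-HT2A receptor in membranes from HEK293 cells, 60 min incubation, read by liquid scintillation counting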
Mus musculus [13] = assay: Antidepressant-like activity in Albino Swiss CD-1 mouse assessed as immobility time at 5 mg/kg, ip administered 30 mins prior to test measured for last 4 mins of 6 mins observation by forced swim test (reference value: 153.9 to 201.9 secs); format: functional
Mus musculus [14] = assay: Toxicity in Albino Swiss CD-1 mouse assessed as death at 15 to 100 mg/kg, ip; format: organism-based; details: in vivo
Method in brief: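 Deaths counted in mice during maximal electroshock (MES) seizure testing after i.p. dosing, 6 mice per dose (3 or 1 at some top doses); recorded as number dead/number tested alongside protection and rotarod motor impairment (10 rpm); untreated control group included.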

[15] = target: T2, 5-hydroxytryptamine receptor 1A (Homo sapiens, UniProt P08908); assay: (§1) Antagonist activity at human 5-HT1A receptor expressed in CHO-K1 cells co-expressing Galpha16 assessed as decrease in serotonin calcium mobilization preincubated for 25 mins followed by serotonin challenge measured for 30 secs by aequorin-derived luminescence assay; format: functional, cell-based
T2 sequence (P08908 whole entry): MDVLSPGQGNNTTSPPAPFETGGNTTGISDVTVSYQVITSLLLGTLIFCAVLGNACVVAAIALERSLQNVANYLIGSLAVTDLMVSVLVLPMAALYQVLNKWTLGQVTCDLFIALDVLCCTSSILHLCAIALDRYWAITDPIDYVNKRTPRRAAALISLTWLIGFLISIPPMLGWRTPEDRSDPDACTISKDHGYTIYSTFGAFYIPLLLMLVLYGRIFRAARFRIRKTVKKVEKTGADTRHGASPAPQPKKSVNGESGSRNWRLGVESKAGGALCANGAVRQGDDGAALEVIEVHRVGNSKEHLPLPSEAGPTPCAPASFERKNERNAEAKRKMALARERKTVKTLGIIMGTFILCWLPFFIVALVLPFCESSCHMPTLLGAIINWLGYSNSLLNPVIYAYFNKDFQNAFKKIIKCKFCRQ

[16] = target: T3, 5-hydroxytryptamine receptor 1A (Homo sapiens) (UniProt P08908); assay: as §1; format: functional, cell-based
T3 sequence (whole entry): T2 sequence (P08908 whole entry)

[17] = target: T2, 5-hydroxytryptamine receptor 1A; assay: Displacement of [3H]8-OH-DPAT from recombinant human 5-HT1A receptor expressed in HEK293 cell membranes after 60 mins by liquid scintillation counting method
[18] = target: T3, 5-hydroxytryptamine receptor 1A (Homo sapiens); assay: Antagonist activity at human 5-HT1A receptor expressed in CHO-K1 cells co-expressing Galpha16 assessed as decrease in serotonin-induced calcium mobilization preincubated for 25 mins followed by serotonin challenge measured for 30 secs by aequorin-derived luminescence assay relative to control; format: functional, cell-based
[19] = target: T3, 5-hydroxytryptamine receptor 1A (Homo sapiens); assay: Agonist activity at human 5-HT1A receptor expressed in CHO-K1 cells co-expressing Galpha16 assessed as increase in calcium mobilization measured for 30 secs by aequorin-derived luminescence assay relative to serotonin; format: functional, cell-based
Mus musculus [20] = assay: Anxiolytic-like activity in Albino Swiss CD-1 mouse assessed as increase in number of punished crossings at 10 mg/kg, ip administered for 30 mins prior to test measured for 1 min by four-plate test; format: functional, organism-based
Method in brief: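 Four-plate test in mice, i.p., 30 min before test; vehicle 0.9% NaCl; doses 1.25–10 mg/kg; number of punished crossings counted; mean ± SEM, n = 8–10 mice per group; ANOVA F statistics.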

D(2) dopamine receptor = D(2) dopamine receptor (Homo sapiens, UniProt P14416); assay: Displacement of [3H]methylspiperonee from recombinant human D2 receptor expressed in HEK293 cells cell membranes after 60 mins by liquid scintillation counting method
[21] = Neurotoxicity in ip dosed Albino Swiss CD-1 mouse assessed as minimum dose required to induce motor impairment treated 30 mins prior to test by rotarod test; format: toxicity, organism-based; details: in vivo
[22] = target: 5-hydroxytryptamine receptor 7 (Homo sapiens, UniProt P34969); assay: biochemical; format: cell-based, CHO
Mus musculus [23] = assay: Antiallodynic activity in STZ-induced Albino Swiss CD-1 mouse allodynia model assessed as increase in paw withdrawal latency time at 30 mg/kg, ip measured after 60 mins by Von Frey test; format: functional, organism-based
Mus musculus [24] = assay: Antiallodynic activity in oxaliplatin-induced Albino Swiss CD-1 mouse allodynia model assessed as effect on jumping at 30 mg/kg, ip measured after 60 mins by cold plate test; format: functional, organism-based
Mus musculus [25] = assay: Antiallodynic activity in oxaliplatin-induced Albino Swiss CD-1 mouse allodynia model assessed as effect on hind paw licking at 30 mg/kg, ip measured after 60 mins by cold plate test; format: functional, organism-based
Mus musculus [26] = assay: Antidepressant-like activity in Albino Swiss CD-1 mouse assessed as immobility time at 20 mg/kg, ip administered 30 mins prior to test measured for last 4 mins of 6 mins observation by forced swim test (reference value: 153.9 to 201.9 secs); format: functional

Sequence of 5-hydroxytryptamine receptor 6 (P50406 whole entry): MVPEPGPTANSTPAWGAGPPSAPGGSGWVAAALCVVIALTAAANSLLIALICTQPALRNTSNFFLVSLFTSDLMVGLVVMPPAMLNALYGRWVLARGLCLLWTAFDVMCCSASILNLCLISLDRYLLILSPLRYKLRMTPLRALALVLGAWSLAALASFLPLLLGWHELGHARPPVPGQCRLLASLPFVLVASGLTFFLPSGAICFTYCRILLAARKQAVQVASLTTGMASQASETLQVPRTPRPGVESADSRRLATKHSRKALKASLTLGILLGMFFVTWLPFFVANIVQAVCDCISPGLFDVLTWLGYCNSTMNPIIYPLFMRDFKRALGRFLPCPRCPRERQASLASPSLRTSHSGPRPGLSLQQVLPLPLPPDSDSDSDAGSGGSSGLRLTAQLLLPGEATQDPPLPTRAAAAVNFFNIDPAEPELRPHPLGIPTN
Sequence of 5-hydroxytryptamine receptor 7 (P34969 whole entry): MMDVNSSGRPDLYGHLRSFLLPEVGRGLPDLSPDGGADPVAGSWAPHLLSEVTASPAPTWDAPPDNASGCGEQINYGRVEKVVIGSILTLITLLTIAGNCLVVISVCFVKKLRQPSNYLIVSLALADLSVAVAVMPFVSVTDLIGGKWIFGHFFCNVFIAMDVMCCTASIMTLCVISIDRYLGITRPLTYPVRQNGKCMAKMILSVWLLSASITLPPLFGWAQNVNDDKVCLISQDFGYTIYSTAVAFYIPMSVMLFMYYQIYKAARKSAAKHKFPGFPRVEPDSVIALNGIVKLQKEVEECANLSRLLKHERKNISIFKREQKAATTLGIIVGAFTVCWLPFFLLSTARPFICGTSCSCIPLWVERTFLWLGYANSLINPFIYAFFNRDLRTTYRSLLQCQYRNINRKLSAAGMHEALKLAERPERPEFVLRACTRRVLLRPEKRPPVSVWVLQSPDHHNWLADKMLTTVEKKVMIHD
Sequence of 5-hydroxytryptamine receptor 2A (P28223 whole entry): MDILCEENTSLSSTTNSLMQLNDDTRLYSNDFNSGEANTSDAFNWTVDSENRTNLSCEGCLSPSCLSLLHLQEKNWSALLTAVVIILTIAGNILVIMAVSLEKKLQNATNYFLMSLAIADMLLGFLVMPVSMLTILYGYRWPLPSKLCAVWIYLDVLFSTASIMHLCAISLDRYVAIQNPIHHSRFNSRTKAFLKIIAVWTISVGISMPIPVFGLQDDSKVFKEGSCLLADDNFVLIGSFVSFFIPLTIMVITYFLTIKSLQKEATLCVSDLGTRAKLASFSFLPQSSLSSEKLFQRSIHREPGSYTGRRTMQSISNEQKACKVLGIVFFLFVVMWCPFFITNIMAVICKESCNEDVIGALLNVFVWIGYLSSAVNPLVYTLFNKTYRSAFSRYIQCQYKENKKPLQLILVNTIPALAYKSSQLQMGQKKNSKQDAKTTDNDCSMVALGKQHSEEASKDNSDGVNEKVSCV
Sequence of D(2) dopamine receptor (P14416 whole entry): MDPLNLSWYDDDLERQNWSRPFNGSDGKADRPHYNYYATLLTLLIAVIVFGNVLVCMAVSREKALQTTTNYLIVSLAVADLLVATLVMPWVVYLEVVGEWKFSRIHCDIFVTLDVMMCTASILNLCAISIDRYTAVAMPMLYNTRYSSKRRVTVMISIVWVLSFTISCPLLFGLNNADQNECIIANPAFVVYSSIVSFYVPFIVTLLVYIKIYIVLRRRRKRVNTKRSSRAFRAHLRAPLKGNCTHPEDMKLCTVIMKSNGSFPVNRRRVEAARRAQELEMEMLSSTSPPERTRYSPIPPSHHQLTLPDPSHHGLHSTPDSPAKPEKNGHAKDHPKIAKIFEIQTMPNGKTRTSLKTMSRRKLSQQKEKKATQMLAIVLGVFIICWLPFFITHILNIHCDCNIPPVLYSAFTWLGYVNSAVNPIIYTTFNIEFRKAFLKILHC

In the case of `COc1ccc(N2CCN(CCCOc3c(C)cc(C)cc3C)CC2)cc1.Cl.Cl`, the Time (Mus musculus [1]) was 202 s, the ED50 (Mus musculus [2]) was 23.5 mg/kg and the selectivity ratio [3] was 2.89. For the same compound, the Activity (Mus musculus [4]) was “Non-Toxic”, the pKi [5] was 5.67 and the Activity (Mus musculus [6]) was “Active”. The Activity (Mus musculus [7]) was “Non-Toxic”, the Activity (Mus musculus [8]) was “inactive” and the Activity (Mus musculus [9]) was “inactive”. The pKi [10] was under 5.30, the Activity (Mus musculus [11]) was “inactive” and the pKi [12] was 6.11. For the same compound, the Time (Mus musculus [13]) was 179.9 s, the Activity (Mus musculus [14]) was “Non-Toxic” and the pIC50 [15] was 6.23. It also gave a Kb [16] of 146 nM, a pKi [17] of 6.84 and an Emax [18] of 8%. For the same compound, the Emax [19] was 1%, the Activity (Mus musculus [20]) was “Active” and the pKi (D(2) dopamine receptor) was 5.30. For the same compound, the TD50 at 0.5 h [21] was 67.9 mg/kg, the pKi [22] was 5.52 and the Activity (Mus musculus [23]) was “Active”. The Activity (Mus musculus [24]) was “inactive”, the Activity (Mus musculus [25]) was “inactive” and the Time (Mus musculus [26]) was 183.9 s.
